Experimental data reported in PubChem BioAssay.
Activity calls are given as the source filed them. Rule as the data show it, unless noted: active = inhibition above about 30%; inactive = the rest.

Legend:
[1] = reducers of endogenous Her2 protein level, primary screen, SKBR3 breast tumor cells, AlphaScreen, ATP viability (AID 461;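 active = Her2 level under about 52% in both replicate screens, with viability over 70% of control, limit read from the data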;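 as to Her2 level: lower value means less Her2 protein in the cells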;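 as to viability: percent of carrier control wells set as 100% viability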); conditions: 18-24 h, measured here: SKBR3 viability, ATP luminescence, at 10 µM
[2] = molecular target: Receptor tyrosine-protein kinase erbB-2 (Homo sapiens) (UniProt P04626); experiment: as above; conditions: 18-24 h, at 10 µM, stronger effect = lower value
Sequence of Receptor tyrosine-protein kinase erbB-2 (Homo sapiens) (P04626 whole entry, looked up): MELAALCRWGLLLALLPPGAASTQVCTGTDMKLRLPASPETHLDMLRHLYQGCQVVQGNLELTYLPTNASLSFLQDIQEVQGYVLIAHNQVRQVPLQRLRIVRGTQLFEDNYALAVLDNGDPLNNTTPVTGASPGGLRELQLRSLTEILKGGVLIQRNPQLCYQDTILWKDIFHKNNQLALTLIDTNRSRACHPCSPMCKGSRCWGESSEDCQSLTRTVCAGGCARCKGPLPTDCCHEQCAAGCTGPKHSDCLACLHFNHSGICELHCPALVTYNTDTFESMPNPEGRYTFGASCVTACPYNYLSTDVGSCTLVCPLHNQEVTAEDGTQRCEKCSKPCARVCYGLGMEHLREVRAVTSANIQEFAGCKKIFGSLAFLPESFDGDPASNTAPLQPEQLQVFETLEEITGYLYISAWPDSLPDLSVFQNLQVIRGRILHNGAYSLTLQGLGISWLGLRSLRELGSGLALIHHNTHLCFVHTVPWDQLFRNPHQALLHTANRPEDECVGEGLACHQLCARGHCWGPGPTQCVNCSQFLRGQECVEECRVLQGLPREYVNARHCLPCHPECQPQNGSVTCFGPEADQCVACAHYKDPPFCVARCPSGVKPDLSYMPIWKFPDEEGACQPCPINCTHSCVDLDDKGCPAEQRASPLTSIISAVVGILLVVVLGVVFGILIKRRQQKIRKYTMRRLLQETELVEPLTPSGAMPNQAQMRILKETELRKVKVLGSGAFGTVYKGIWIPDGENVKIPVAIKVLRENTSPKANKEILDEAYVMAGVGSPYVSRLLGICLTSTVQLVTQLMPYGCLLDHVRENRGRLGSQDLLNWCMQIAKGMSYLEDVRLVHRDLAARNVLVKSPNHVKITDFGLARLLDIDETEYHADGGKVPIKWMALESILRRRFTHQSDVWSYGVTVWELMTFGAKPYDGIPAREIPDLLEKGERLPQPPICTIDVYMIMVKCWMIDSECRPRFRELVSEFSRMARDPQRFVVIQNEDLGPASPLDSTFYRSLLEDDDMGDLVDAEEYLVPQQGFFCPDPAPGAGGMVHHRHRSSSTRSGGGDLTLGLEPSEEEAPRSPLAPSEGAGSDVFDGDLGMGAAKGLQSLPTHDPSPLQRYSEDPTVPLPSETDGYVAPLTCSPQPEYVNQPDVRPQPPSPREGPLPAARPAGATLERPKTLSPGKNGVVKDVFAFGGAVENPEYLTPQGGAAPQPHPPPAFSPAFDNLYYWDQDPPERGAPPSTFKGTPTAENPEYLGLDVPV

[3] = SK-BR-3 cell growth inhibitors, pilot screen, 24 h, human (AID 572;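 active = viability at or below 10% of carrier control in both of two separate runs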;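 also: compound exposure lasted between 18 and 24 h rather than exactly 24 h; 100% = carrier-treated control wells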); conditions: SK-BR-3 viability, CellTiter-Glo luminescence, at 10 µM, stronger effect = lower value
[4] = HUVEC growth inhibition – cell-based, human, primary screen (AID 575;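 active = viability at or below 30% in both replicate assays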;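 also: 100% = median of untreated cell wells with 0.1% DMSO on each plate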); conditions: HUVEC proliferation, CellTiter-Glo luminescence, 72 h; at 10 µM; stronger effect = lower value
Summary of the method: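 Assay system: Primary human umbilical vein endothelial cells | Quantity: 1250 cells per well | Medium: Supplemented EBM, 2% fetal bovine serum | Detection: CellTiter-Glo luminescence measuring cellular ATP | Read-out: % viability vs DMSO wells | Plate: Collagen-coated 384-well format | Times: 72 h exposure, 37 °C, 5% CO2, 30 min RT equilibration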

[5] = growth inhibitors of H69AR lung tumor, primary screen, human, duplicate replicates (AID 580;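 active = viability at or under a set limit in both replicates, limit being median viability minus 3 SD, cut at about 48% in these data, passing the limit was not always enough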;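 also: 100% = mean luminescence of untreated wells and 0% = no signal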); conditions: H69AR lung tumor cells viability, ATP luminescence, 72 h; at 10 µM; stronger effect = lower value
[6] = reversal of MRP1-mediated doxorubicin resistance, pilot screen, H69AR cells, doxorubicin co-treatment (AID 601;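 active = viability loss from added drug above about 55%, and viability with drug at most 40%, in both replicates, limit read from the data, passing the limit was not always enough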); conditions: CellTiter-Glo, 72 h, at 10 µM; for differential viability (reversal): stronger effect = higher value
[7] = 384-well plate pilot, post-Golgi transport modulator project, inhibition of yeast transport mutant growth (AID 636; in the data active = inhibition above about 31%); conditions: absorbance 615 nm, about 18 h, stronger effect = higher value
[8] = growth suppression of yeast trafficking mutant, preliminary HTS, modulators of trafficking downstream of Golgi apparatus project, 1536-format plate, OD 615 nm (AID 637); conditions: yeast transport mutant growth, absorbance 615 nm, 18 h; stronger effect = higher value
[9] = H69AR cells + 2 uM doxorubicin, measured here: viability with 2 uM doxorubicin, stronger effect = lower value
[10] = H69AR cells, compound alone cytotoxicity

Row | Compound | viability [1] | Her2 level [2] | viability [3] | viability [4] | viability [5] | differential viability (reversal) ([6]; H69AR cells + 2 uM doxorubicin) | viability [6, 9] | viability [6, 10] | inhibition [7] | inhibition [8]
1 | CC(C)COC(=O)C(C#N)c1nc2ccccc2nc1N1CCN(Cc2ccccc2)CC1 (stereo not given) | 76% | 85.5% (inactive) | 76% (inactive) | 64.7% (inactive) | 74.7% (inactive) | -5.91% (inactive) | 80.6% | 74.7% | -4.53% (inactive) | 14.3% (inactive)
2 | Clc1ccc(-c2nnc3sc(-c4ccc(Br)o4)nn23)cc1 | 128% | 94.5% (inactive) | 128% (inactive) | 86% (inactive) | 104% (inactive) | 10.5% (inactive) | 93.5% | 104% | -5.07% (inactive) | 5.87% (inactive)
3 | CCOC(=O)C1(C(=O)OCC)C(c2ccccc2)CC(O)N1C(C)=O (stereo not given) | 116% | 95% (inactive) | 116% (inactive) | 89.1% (inactive) | 86.2% (inactive) | 6.16% (inactive) | 80% | 86.2% | -6.18% (inactive) | 2.54% (inactive)
4 | CN(C)CC(=O)N1c2ccccc2CCc2ccc(NC(=O)c3ccc(N)cc3)cc21 | 103% | 102% (inactive) | 103% (inactive) | 82.1% (inactive) | 83.8% (inactive) | -4.88% (inactive) | 88.7% | 83.8% | -5.79% (inactive) | 4.26% (inactive)
5 | COc1ccccc1C(=O)Nc1nc2ccc(S(C)(=O)=O)cc2s1 | 89.5% | 78% (inactive) | 89.5% (inactive) | 93.5% (inactive) | 79.5% (inactive) | -6.1% (inactive) | 85.6% | 79.5% | 0.64% (inactive) | -1% (inactive)
6 | COc1cc2c(cc1OC)C(c1ccccc1O)N(C1CC(=O)N(c3ccccc3)C1=O)CC2 (stereo not given) | 113% | 96.5% (inactive) | 113% (inactive) | 97.7% (inactive) | 99.8% (inactive) | 18.3% (inactive) | 81.5% | 99.8% | -4.42% (inactive) | -5.08% (inactive)
7 | Cc1cc(Cl)ccc1NC(=O)CSc1nnc(Cc2cccs2)n1Cc1ccco1 | 77.5% | 95.5% (inactive) | 77.5% (inactive) | 68.3% (inactive) | 77.2% (inactive) | -8.29% (inactive) | 85.5% | 77.2% | -3.92% (inactive) | 1.97% (inactive)
8 | CC(=O)c1ccc2c3c(cccc13)C(=O)N(c1c(C)nn(C)c1C)C2=O | 99% | 108% (inactive) | 99% (inactive) | 112% (inactive) | 104% (inactive) | 0.09% (inactive) | 104% | 104% | 1.07% (inactive) | 1.31% (inactive)
9 | COc1cccc(OCCOCCN(C)CCO)c1 | 124% | 124% (inactive) | 124% (inactive) | 84.4% (inactive) | 97.3% (inactive) | 7.71% (inactive) | 89.6% | 97.3% | -4.93% (inactive) | -1.45% (inactive)
10 | Cc1cc(C(=O)Nc2sc3c(c2C#N)CCCCC3)cs1 | 91.5% | 92.5% (inactive) | 91.5% (inactive) | 76.6% (inactive) | 77.1% (inactive) | -4.53% (inactive) | 81.7% | 77.1% | -3.47% (inactive) | -4.1% (inactive)
11 | CN(CC(=O)Nc1sccc1C#N)C1CCCCC1 | 106% | 104% (inactive) | 106% (inactive) | 89.8% (inactive) | 93.2% (inactive) | 5.53% (inactive) | 87.7% | 93.2% | -6.67% (inactive) | -4.44% (inactive)
12 | COc1ccc2ccccc2c1CN1CCCC(CO)C1 (stereo not given) | 92.5% | 85.5% (inactive) | 92.5% (inactive) | 92.9% (inactive) | 82% (inactive) | 1.51% (inactive) | 80.5% | 82% | -1.82% (inactive) | 0.82% (inactive)
13 | CCOC(=O)C1CCN(C(=O)Nc2ccc3snnc3c2)CC1 | 96.5% | 88.5% (inactive) | 96.5% (inactive) | 92.2% (inactive) | 94.9% (inactive) | 5.87% (inactive) | 89% | 94.9% | -6.08% (inactive) | -0.67% (inactive)
14 | Cc1ccc(N(Cc2ccco2)C(=O)c2cccc(S(=O)(=O)N(C)C)c2)cc1 | 97.5% | 104% (inactive) | 97.5% (inactive) | 88.4% (inactive) | 96.7% (inactive) | -2.84% (inactive) | 99.6% | 96.7% | 0.53% (inactive) | -1% (inactive)
15 | Cc1occc1C(=O)Nc1cccc2ccccc12 | 86% | 75.5% (inactive) | 86% (inactive) | 62.9% (inactive) | 73.2% (inactive) | -12.8% (inactive) | 86.1% | 73.2% | -1.84% (inactive) | 1.77% (inactive)
16 | COc1cc(/C=N/n2c(C)nnc2C)cc(OC)c1OC | 104% | 95% (inactive) | 104% (inactive) | 105% (inactive) | 103% (inactive) | 19.3% (inactive) | 83.6% | 103% | -0.53% (inactive) | 5.74% (inactive)
17 | O=C(Cn1c(NCCO)nc2ccccc21)c1ccccc1 | 100% | 100% (inactive) | 100% (inactive) | 99.6% (inactive) | 104% (inactive) | 3.85% (inactive) | 101% | 104% | -2.16% (inactive) | 2.7% (inactive)
18 | COc1ccc(CCNC(=O)CSc2nnc(CNc3ccc(Cl)cc3)o2)cc1OC | 112% | 89% (inactive) | 112% (inactive) | 60.5% (inactive) | 84.3% (inactive) | -6.59% (inactive) | 90.9% | 84.3% | -0.65% (inactive) | -4.29% (inactive)
19 | Cc1cc(C(=O)Cn2cncn2)c(C)n1CCc1ccc(F)cc1 | 64% | 80% (inactive) | 64% (inactive) | 105% (inactive) | 89.2% (inactive) | -5.71% (inactive) | 95% | 89.2% | -5.41% (inactive) | 3.11% (inactive)
20 | COCCN(C(=O)CNC(=O)c1ccco1)C(C(=O)NC1CCCCC1)c1cccc(OC)c1 (stereo not given) | 96% | 103% (inactive) | 96% (inactive) | 88.1% (inactive) | 102% (inactive) | 12.6% (inactive) | 89.6% | 102% | -1.3% (inactive) | -1.17% (inactive)
21 | O=C(NCc1ccc2c(c1)OCO2)c1ccc(NS(=O)(=O)c2ccc3c(c2)OCCO3)cc1 | 102% | 84.5% (inactive) | 102% (inactive) | 85.2% (inactive) | 106% (inactive) | 15.4% (inactive) | 90.9% | 106% | -8.11% (inactive) | -3.65% (inactive)
22 | Cc1cc(=O)[nH]c(S/C=C/c2ccccc2)n1 | 91.5% | 95% (inactive) | 91.5% (inactive) | 77% (inactive) | 79.9% (inactive) | 0.47% (inactive) | 79.4% | 79.9% | -3.12% (inactive) | -2.86% (inactive)
23 | CC(=O)C1=C(C)OC(N)=C(C#N)C1c1ccncc1 (stereo not given) | 133% | 80.5% (inactive) | 133% (inactive) | 115% (inactive) | 93.2% (inactive) | 8.39% (inactive) | 84.8% | 93.2% | -5.6% (inactive) | 5.41% (inactive)
24 | CCOc1ccccc1N(C(=O)c1ccco1)C(C(=O)NC1CCCC1)c1cccnc1 (stereo not given) | 84% | 104% (inactive) | 84% (inactive) | 101% (inactive) | 90.5% (inactive) | -6.1% (inactive) | 96.6% | 90.5% | -1.78% (inactive) | -2.54% (inactive)
25 | Cc1ccc(S(=O)(=O)CCC(=O)Nc2ccc3c(c2)OCO3)cc1 | 96.5% | 84.5% (inactive) | 96.5% (inactive) | 92.5% (inactive) | 81.3% (inactive) | -10.8% (inactive) | 92.1% | 81.3% | 0.95% (inactive) | -2.22% (inactive)
26 | O=C(CCCN1C(=O)c2ccccc2C1=O)N1CCC(c2ccccc2)C1 (stereo not given) | 110% | 108% (inactive) | 110% (inactive) | 114% (inactive) | 96.4% (inactive) | -1.44% (inactive) | 97.8% | 96.4% | -5% (inactive) | 0.33% (inactive)
27 | Cc1nc2sc(C(c3cccc(F)c3)N3CCN(C(=O)c4ccco4)CC3)c(O)n2n1 (stereo not given) | 94% | 109% (inactive) | 94% (inactive) | 120% (inactive) | 99.3% (inactive) | 2.58% (inactive) | 96.7% | 99.3% | -5% (inactive) | -9.83% (inactive)
28 | O=c1cc(C(F)F)oc2c1ccc1ccccc12 | 93.5% | 98.5% (inactive) | 93.5% (inactive) | 74.8% (inactive) | 81.7% (inactive) | -9.89% (inactive) | 91.6% | 81.7% | -0.91% (inactive) | 2.33% (inactive)
29 | CC(C)=CCC(C)(C)C1OCCN1C(=O)c1ccccc1 (stereo not given) | 84.5% | 99% (inactive) | 84.5% (inactive) | 82.4% (inactive) | 98% (inactive) | 8.65% (inactive) | 89.3% | 98% | -3.77% (inactive) | 2.3% (inactive)
